Experimental data from ChEMBL document CHEMBL4177642, “Cyclic perylene diimide: Selective ligand for tetraplex DNA binding over double stranded DNA” (Bioorg Med Chem, 2017).
The source made the active and inactive calls. The rule behind the calls is not given here.

Tests used:
[1] = test system: Quadruplex DNA; test: Binding affinity to human TA-core of telomeric sequence G-quadruplex DNA assessed as hyperchromic shift at 550 nanometer at 5 uM in presence of 100 mM KCl by UV-vis spectrophotometric analysis relative to control; type: nucleic-acid assay
Outline: (§1)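 Absorption spectra at 25 °C of 5.0 μM ligand in 50 mM Tris-HCl pH 7.4, 0.10 M KCl, titrated with TA-core (0–15.7 μM) or CT-DNA (0–323.4 μM; concentration in base pairs).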

[2] = test system: Calf thymus DNA; test: Binding affinity to calf thymus duplex DNA assessed as red shift at 500 nanometer at 5 uM in presence of 100 mM KCl by UV-vis spectrophotometric analysis; type: ADME, nucleic-acid assay, Bos taurus; settings: cattle; outline: as §1
[3] = test system: Calf thymus DNA; test: Binding affinity to calf thymus duplex DNA assessed as hyperchromic shift at 550 nanometer at 5 uM in presence of 100 mM KCl by UV-vis spectrophotometric analysis relative to control; type: ADME, nucleic-acid assay, Bos taurus; settings: cattle; outline: as §1
[4] = test system: double-stranded DNA oligonucleotide dsOligo (synthetic); test: Binding affinity to synthetic duplex DNA oligonucleotide dsOligo assessed as change in melting temperature at 1.5 uM in presence of K+ by spectrophotometric analysis
[5] = test system: Quadruplex DNA; test: Binding affinity to human TA-core of telomeric sequence G-quadruplex DNA assessed as red shift at 500 nanometer at 5 uM in presence of 100 mM KCl by UV-vis spectrophotometric analysis; type: nucleic-acid assay; outline: as §1
[6] = test system: Calf thymus DNA; test: Binding affinity to calf thymus duplex DNA assessed as change in the intensities of positive band formation at 250 nm up to 10 uM in presence of Na+ by CD spectroscopic method; type: ADME, nucleic-acid assay, Bos taurus; settings: cattle, 0.25 µM
[7] = test system: double-stranded DNA oligonucleotide dsOligo (synthetic); test: Binding affinity to synthetic duplex DNA oligonucleotide dsOligo assessed as increase in melting temperature at 3 to 4.5 uM in presence of K+ by spectrophotometric analysis
[8] = test system: Calf thymus DNA; test: Binding affinity to calf thymus duplex DNA assessed as change in the intensities of positive band formation at 250 nm up to 10 uM by CD spectroscopic method; type: ADME, nucleic-acid assay, Bos taurus; settings: cattle, 0.25 µM
[9] = test system: Calf thymus DNA; test: Binding affinity to calf thymus duplex DNA assessed as change in the intensities of negative band formation at 280 nm up to 10 uM by CD spectroscopic method; type: ADME, nucleic-acid assay, Bos taurus; settings: cattle, 0.28 µM
[10] = test system: Quadruplex DNA; test: Binding affinity to human TA-core of telomeric sequence G-quadruplex DNA assessed as stabilization of antiparallel structure formation up to 4.5 uM in presence of Na+ by CD spectroscopic method; type: nucleic-acid assay
[11] = test system: Quadruplex DNA; test: Binding affinity to human TA-core of telomeric sequence G-quadruplex DNA assessed as hypochromic shift at 500 nanometer at 5 uM in presence of 100 mM KCl by UV-vis spectrophotometric analysis relative to control; type: nucleic-acid assay; outline: as §1
[12] = test system: Quadruplex DNA; test: Binding affinity to human TA-core of telomeric sequence G-quadruplex DNA assessed as change in melting temperature at 1.5 uM in presence of Na+ by spectrophotometric analysis; type: nucleic-acid assay
Outline: (§2)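 Melting of 1.5 μM TA-core followed by CD at 288 nm in 50 mM Tris-HCl pH 7.4 with 20 mM KCl or 20 mM NaCl. Run without or with 1.5 μM ligand (1:1 ligand:DNA), heating at 60 °C/h, data every 0.5 °C, 1 cm cell.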

[13] = test system: Quadruplex DNA; test: Binding affinity to human TA-core of telomeric sequence G-quadruplex DNA assessed as change in enthalpy at 100 uM in presence of Na+ by isothermal titration calorimetric method; type: nucleic-acid assay
Outline: (§3)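 ITC at 25 °C: TA-core (10 μM in cell) annealed 95 °C 10 min, cooled 1.0 °C/min to 25 °C, in 50 mM AcOK-AcOH pH 5.5 (K+ lines) or AcONa-AcOH pH 5.5 (Na+ lines). Ligand at 100 μM in same buffer injected repeatedly (1.96 μL each). Solutions degassed 10 min; data fitted to an independent-site model.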

[14] = Inhibition of telomerase (unknown origin) by TRAP assay; design: species or system Homo sapiens
Outline: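 TRAP with a TRAPeze kit, using positive-control cell lysate (250 cells per reaction). Extension 30 °C 1 h, then 35 PCR cycles. Products run on 12.5% PAGE, GelStar-stained and analyzed per kit.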

[15] = test system: Quadruplex DNA; test: Binding affinity to human TA-core of telomeric sequence G-quadruplex DNA assessed as change in melting temperature at 1.5 uM in presence of K+ by spectrophotometric analysis; type: nucleic-acid assay; outline: as §2
[16] = test system: Calf thymus DNA; test: Binding affinity to calf thymus duplex DNA assessed as change in the intensities of positive band formation at 250 nm up to 10 uM in presence of K+ by CD spectroscopic method; type: ADME, nucleic-acid assay, Bos taurus; settings: cattle, 0.25 µM
[17] = Binding affinity to 27-mer DNA hairpin (unknown origin) at 100 uM in presence of K+ by isothermal titration calorimetric method
[18] = Binding affinity to 27-mer DNA hairpin (unknown origin) at 100 uM in presence of Na+ by isothermal titration calorimetric method
[19] = test system: Calf thymus DNA; test: Binding affinity to calf thymus duplex DNA assessed as change in the intensities of negative band formation at 280 nm up to 10 uM in presence of Na+ by CD spectroscopic method; type: ADME, nucleic-acid assay, Bos taurus; settings: cattle, 0.28 µM
[20] = test system: Calf thymus DNA; test: Binding affinity to calf thymus duplex DNA assessed as change in the intensities of negative band formation at 280 nm up to 10 uM in presence of K+ by CD spectroscopic method; type: ADME, nucleic-acid assay, Bos taurus; settings: cattle, 0.28 µM
[21] = test system: Quadruplex DNA; test: Binding affinity to human TA-core of telomeric sequence G-quadruplex DNA assessed as change in enthalpy at 100 uM in presence of K+ by isothermal titration calorimetric method; type: nucleic-acid assay; outline: as §3
[22] = test system: Quadruplex DNA; test: Binding affinity to human TA-core of telomeric sequence G-quadruplex DNA assessed as stabilization of antiparallel structure formation up to 5 equiv by CD spectroscopic method; type: nucleic-acid assay
[23] = test system: Calf thymus DNA; test: Binding affinity to calf thymus duplex DNA assessed as isosbestic point at 5 uM by UV-vis spectrophotometric analysis; type: ADME, nucleic-acid assay, Bos taurus; settings: cattle; outline: as §1
[24] = test system: Quadruplex DNA; test: Binding affinity to human TA-core of telomeric sequence G-quadruplex DNA assessed as stabilization of antiparallel G-quadruplex structure by measuring increase in intensities of negative band at 240 nanometer up to 7.5 uM in presence of K+ by CD spectroscopic method; type: nucleic-acid assay
[25] = test system: Quadruplex DNA; test: Binding affinity to human TA-core of telomeric sequence G-quadruplex DNA assessed as isosbestic point at 5 uM in presence of 100 mM KCl by UV-vis spectrophotometric analysis; type: nucleic-acid assay; outline: as §1
[26] = test system: Quadruplex DNA; test: Binding affinity to human TA-core of telomeric sequence G-quadruplex DNA assessed as change in entropy at 100 uM in presence of Na+ by isothermal titration calorimetric method; type: nucleic-acid assay; outline: as §3
[27] = Selectivity ratio of binding constant for human TA-core of telomeric sequence G-quadruplex DNA to binding conctant for calf thymus duplex DNA
[28] = test system: Quadruplex DNA; test: Binding affinity to human TA-core of telomeric sequence G-quadruplex DNA assessed as stabilization of antiparallel G-quadruplex structure by measuring increase in intensities of positive band at 290 nanometer up to 7.5 uM in presence of K+ by CD spectroscopic method; type: nucleic-acid assay
[29] = test system: Calf thymus DNA; test: Binding affinity to calf thymus duplex DNA assessed as hypochromic shift at 500 nanometer at 5 uM in presence of 100 mM KCl by UV-vis spectrophotometric analysis relative to control; type: ADME, nucleic-acid assay, Bos taurus; settings: cattle; outline: as §1
[30] = test system: DNA; test: Binding affinity to Escherichia coli pUC19 duplex DNA assessed as unwinding of supercoiled DNA up to 40 uM after 1 hr in presence of human topoisomerase-1 by agarose gel electrophoresis; type: ADME, nucleic-acid assay
Outline: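 pUC19 plasmid (0.025 μg/μL) preincubated 5 min at 37 °C with human Topo I (0.25 units/μL, 0.01% BSA) in 35 mM Tris-HCl pH 8.0, 72 mM KCl, 5 mM MgCl2, 5 mM DTT, 5 mM spermidine. Ligand then added and incubated 1 h at 37 °C. Stopped with SDS, proteinase K digested, phenol/chloroform extracted, run on 1% agarose, GelStar-stained.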

[31] = test system: Quadruplex DNA; test: Binding affinity to human TA-core of telomeric sequence G-quadruplex DNA assessed as change in entropy at 100 uM in presence of K+ by isothermal titration calorimetric method; type: nucleic-acid assay; outline: as §3

Structure (SMILES): O=C1CCCCCC(=O)NCCCN2CCN(CCCN3C(=O)c4ccc5c6ccc7c8c(ccc(c9ccc(c4c59)C3=O)c86)C(=O)N(CCCN3CCN(CCCN1)CC3)C7=O)CC2
- Activity [1]: 55%
- Activity [2]: 8 nm
- Activity [3]: 29%
- deltaTm [4]: -1 °C
- Activity [5]: 13 nm
- Activity [6]: Not Active
- Activity [7]: Not Active
- Activity [8]: Not Active
- Activity [9]: Not Active
- Activity [10]: Active
- Activity [11]: 42%
- ΔTm [12]: 14 °C
- deltaH [13]: -7.14 kcal/mol
- IC50 [14]: 240 nM
- ΔTm [15]: 21 °C
- Activity [16]: Not Active
- Activity [17]: inactive
- Activity [18]: inactive
- Activity [19]: Not Active
- Activity [20]: Not Active
- deltaH [21]: -6.71 kcal/mol
- Activity [22]: Active
- Activity [23]: 520 nm
- Activity [24]: Active
- Activity [25]: 510 nm
- -TdeltaS [26]: -1.7 kcal/mol
- Selectivity ratio [27]: 900
- Activity [28]: Active
- Activity [29]: 50%
- Activity [30]: Not Active
- -TdeltaS [31]: -1.56 kcal/mol
